From ChEMBL document CHEMBL5329211, “Selective isoxazolopyrimidine PAT1 (SLC26A6) inhibitors for therapy of intestinal disorders” (RSC Med Chem, 2023) come the findings set out here.

The target in series [1] is T1, Chloride anion exchanger (Homo sapiens) (UniProt P40879).
T1 sequence (whole entry): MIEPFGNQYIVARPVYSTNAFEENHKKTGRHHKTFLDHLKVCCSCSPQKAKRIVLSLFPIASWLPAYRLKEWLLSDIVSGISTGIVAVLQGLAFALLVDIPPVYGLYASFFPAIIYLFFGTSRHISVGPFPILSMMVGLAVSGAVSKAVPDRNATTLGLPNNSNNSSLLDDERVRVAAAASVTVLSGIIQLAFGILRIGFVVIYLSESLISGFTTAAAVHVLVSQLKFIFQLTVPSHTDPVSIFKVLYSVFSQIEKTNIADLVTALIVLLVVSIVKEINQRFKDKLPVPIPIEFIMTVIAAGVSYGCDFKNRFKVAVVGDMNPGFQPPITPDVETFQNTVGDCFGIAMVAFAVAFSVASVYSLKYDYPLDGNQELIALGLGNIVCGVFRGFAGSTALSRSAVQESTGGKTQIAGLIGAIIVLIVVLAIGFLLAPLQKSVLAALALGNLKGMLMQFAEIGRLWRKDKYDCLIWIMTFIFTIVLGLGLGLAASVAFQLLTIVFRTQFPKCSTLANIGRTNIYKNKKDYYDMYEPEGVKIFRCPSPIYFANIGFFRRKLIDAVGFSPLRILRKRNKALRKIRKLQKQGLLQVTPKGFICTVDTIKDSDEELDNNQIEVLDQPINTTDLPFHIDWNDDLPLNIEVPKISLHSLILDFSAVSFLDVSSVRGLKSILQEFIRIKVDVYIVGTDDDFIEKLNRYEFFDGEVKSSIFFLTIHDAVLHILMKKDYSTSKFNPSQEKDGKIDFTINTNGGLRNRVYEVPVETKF
Briefly: Inhibition of SLC26A3 (unknown origin) expressed in rat FRT cells coexpressing YFP halide-sensing protein assessed as iodide-chloride exchange at 25 uM incubated for 2 sec by fluorescence quenching analysis. It counts as cell-based.

In the next series the target is T2, Pendrin (Homo sapiens) (UniProt O43511).
T2 sequence (whole entry): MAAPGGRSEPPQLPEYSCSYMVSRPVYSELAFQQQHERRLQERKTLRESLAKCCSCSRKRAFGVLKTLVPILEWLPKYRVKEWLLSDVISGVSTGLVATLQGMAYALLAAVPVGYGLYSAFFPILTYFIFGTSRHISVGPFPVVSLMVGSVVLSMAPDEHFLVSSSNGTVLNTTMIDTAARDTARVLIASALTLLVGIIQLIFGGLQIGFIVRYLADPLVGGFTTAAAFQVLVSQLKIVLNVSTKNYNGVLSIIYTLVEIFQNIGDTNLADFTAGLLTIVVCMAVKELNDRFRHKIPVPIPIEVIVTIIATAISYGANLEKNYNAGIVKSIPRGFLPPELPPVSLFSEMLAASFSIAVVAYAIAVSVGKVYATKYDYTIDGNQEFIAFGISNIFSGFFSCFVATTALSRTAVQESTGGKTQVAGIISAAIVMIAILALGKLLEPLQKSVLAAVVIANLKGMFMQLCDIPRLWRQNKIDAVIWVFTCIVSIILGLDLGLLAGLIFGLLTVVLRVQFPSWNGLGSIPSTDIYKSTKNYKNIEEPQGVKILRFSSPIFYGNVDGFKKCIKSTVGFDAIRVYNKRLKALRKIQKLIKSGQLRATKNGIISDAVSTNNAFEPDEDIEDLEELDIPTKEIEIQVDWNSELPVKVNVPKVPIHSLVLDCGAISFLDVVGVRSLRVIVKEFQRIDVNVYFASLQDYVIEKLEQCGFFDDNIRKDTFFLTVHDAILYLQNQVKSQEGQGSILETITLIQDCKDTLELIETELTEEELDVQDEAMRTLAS
Briefly: Inhibition of SLC26A4 (unknown origin) expressed in rat FRT cells coexpressing YFP halide-sensing protein assessed as iodide-chloride exchange at 25 uM incubated for 2 sec by fluorescence quenching analysis. Format: cell-based.

The target of series [2] is Cystic fibrosis transmembrane conductance regulator (Homo sapiens) (UniProt P13569). Briefly: Inhibition of CFTR (unknown origin).
Sequence of Cystic fibrosis transmembrane conductance regulator (Homo sapiens) (P13569 whole entry, looked up): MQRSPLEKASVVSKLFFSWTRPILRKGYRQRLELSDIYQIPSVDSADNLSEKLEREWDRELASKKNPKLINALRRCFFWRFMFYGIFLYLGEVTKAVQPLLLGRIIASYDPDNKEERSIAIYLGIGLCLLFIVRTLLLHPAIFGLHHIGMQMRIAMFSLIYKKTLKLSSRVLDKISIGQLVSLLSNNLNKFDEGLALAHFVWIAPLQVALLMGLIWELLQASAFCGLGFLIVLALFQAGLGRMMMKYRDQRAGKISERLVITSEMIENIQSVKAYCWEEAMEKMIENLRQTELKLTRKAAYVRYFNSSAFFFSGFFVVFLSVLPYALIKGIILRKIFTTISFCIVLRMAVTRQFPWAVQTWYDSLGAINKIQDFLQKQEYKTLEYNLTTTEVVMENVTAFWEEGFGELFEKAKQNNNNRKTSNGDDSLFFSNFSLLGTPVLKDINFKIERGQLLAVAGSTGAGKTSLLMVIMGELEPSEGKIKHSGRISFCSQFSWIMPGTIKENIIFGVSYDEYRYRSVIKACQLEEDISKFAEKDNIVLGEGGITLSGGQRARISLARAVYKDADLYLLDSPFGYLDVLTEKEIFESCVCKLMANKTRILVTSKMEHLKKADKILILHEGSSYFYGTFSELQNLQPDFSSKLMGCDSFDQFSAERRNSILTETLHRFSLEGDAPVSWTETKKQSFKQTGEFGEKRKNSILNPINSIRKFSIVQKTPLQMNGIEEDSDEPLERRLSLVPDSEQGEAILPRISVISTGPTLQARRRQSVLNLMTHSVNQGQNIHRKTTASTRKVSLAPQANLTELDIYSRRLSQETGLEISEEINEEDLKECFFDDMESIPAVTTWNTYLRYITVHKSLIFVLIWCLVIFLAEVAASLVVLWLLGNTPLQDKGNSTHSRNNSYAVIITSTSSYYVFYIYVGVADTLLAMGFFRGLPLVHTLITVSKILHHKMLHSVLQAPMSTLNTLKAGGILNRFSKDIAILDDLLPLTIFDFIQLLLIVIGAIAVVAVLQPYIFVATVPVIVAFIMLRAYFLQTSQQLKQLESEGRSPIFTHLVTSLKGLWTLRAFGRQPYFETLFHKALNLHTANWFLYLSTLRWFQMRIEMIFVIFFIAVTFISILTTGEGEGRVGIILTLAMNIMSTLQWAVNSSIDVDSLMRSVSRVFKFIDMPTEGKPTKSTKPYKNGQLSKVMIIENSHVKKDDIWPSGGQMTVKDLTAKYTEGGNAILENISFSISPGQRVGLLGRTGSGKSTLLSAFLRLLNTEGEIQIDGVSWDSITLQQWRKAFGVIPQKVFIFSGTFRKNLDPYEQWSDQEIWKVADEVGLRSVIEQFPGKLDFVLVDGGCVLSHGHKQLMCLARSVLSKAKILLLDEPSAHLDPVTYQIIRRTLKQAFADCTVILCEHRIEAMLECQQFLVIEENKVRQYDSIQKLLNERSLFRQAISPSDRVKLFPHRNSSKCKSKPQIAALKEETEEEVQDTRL
A short description of series [3]: Cytotoxicity against rat FRT cells assessed as reduction in cell viability at 10 uM incubated for 24 hrs by alamar blue staining based analysis. It counts as toxicity. Put shortly: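 FRT cells seeded 20,000/well and grown 24 h, then exposed to compound at 10 μM for 24 h. Vehicle control 0.1% DMSO, positive control 20% DMSO. Viability read by Alamar Blue.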
Background: Alamar Blue is a resazurin reagent that responds to reducing activity.

Series [4] is described as follows: In vivo inhibition of PAT1 in intestinal closed-loop CD-1 mouse model assessed as reduction in loop weight/length ratio in ileum measured for 30 mins. It counts as functional. The conditions noted are these: 0.5 h. Put shortly: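 Mice (wild-type CD1 or homozygous F508del CF, 10-16 wk, both sexes) fasted 24 h with free access to 5% dextrose water. Under isoflurane at 36-38 °C, 2-3 ileal loops (2-3 cm) were tied off and injected with 100 µL PBS pH 7.4 containing 30 µM inhibitor, 10 µM tenapanor or 0.1% DMSO vehicle. Loops removed at 0 or 30 min in separate mice; length and weight measured for fluid absorption. One-way ANOVA with Newman-Keuls.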

Active and inactive are the calls of the source. The calls are words filed in the database; no cut-off is given here.

For `CCOC(=O)c1nc(N(C)Cc2ccccc2)c2c(C)noc2n1`, the inhibition entry (in series [1]; at Pendrin (Homo sapiens); in series [2]) was “inactive” throughout. The Activity entry in series [3] is given as “Non-Toxic”. Moreover, the “inhibition (INH)” value in series [4] is reported as over 90%.
